Measured values pooled from the literature.
Each line is one published result; the experiments were not run side by side. pIC50: −log10 of the molar value.
Effect on: cell growth or viability

Compound | cell line | test | setting | measurement | result
Fc1ccc2[nH]cc(CNCC3(N4CCC(F)C4)COC3)c2c1 (stereo not drawn) | T98G |  | 30 µM, 48 h | viability | 75.2%
C=CC(=O)N1CCC[C@@H](n2nc(-c3ccc(Oc4ccccc4)cc3)c3c(N)ncnc32)C1 | Rec1 | ATP luminescence | 72 h | GI50 | 3300 nM
FC1CCN(C2(CNCc3ccc(-c4ccccc4Cl)o3)COC2)C1 (stereo not drawn) | GBM6 |  | 30 µM, 48 h | viability | 47.4%
Cc1cc(=O)c(-c2ccc(Oc3ccc(C(F)(F)F)cc3)cc2)c(C)n1O | HEK293 |  |  | pIC50 | < 5.00
COc1cc(N(C)CCN(C)C)c(NC(=O)/C=C/C(C)C)cc1Nc1nc(N2CCc3sccc3C2)c2sccc2n1 | NCI-H1975 | MTT |  | pIC50 | 4.81
FC1CCN(C2(CNCc3ccc(-c4ccccc4)o3)COC2)C1 (stereo not drawn) | GBM6 |  | 30 µM, 48 h | viability | 72.7%
Cc1nc2ccc(-c3ccc(OC(F)(F)F)cc3)cc2c(O)c1C#N | HEK293 |  |  | pIC50 | < 5.00
Cn1cc(-c2cc(N3CCCCS3(=O)=O)ccc2Oc2ccc(F)cc2F)c2c(F)c[nH]c2c1=O | TMD8 | CCK-8 | 72 h | GI50 | 9.3 nM
COc1cc(N(C)CCN(C)C)c(NC(=O)C=C(C)C)cc1Nc1nc(Nc2cnn(C)c2)c2sccc2n1 | NCI-H1975 | MTT |  | pIC50 | 6.38
Cc1[nH]c(C)c(-c2ccc(-c3ccc(F)cc3)cc2)c(=O)c1Br | HEK293 |  |  | pIC50 | < 5.00
CC(=O)c1c(C)c2cnc(Nc3ccc(N4CCNCC4)cn3)nc2n(C2CCCC2)c1=O | HCC1428 | resazurin |  | GI50 | 600 nM
c1cc2cc(CNCC3(N4CCCC4)COC3)ccc2[nH]1 | T98G |  | 30 µM, 48 h | viability | 98.2%
Cc1n(Cc2ccc3ccccc3n2)cc[n+]1Cc1ccc2ccccc2c1 | NCI-H322M | SRB |  | TGI | 14.7 µM
Cc1[nH]c(C)c(-c2ccc(-c3ccc(Cl)cc3)nc2)c(=O)c1Cl | HEK293 |  |  | pIC50 | < 5.00
COc1cc(N(C)CCN(C)C)c(NC(=O)C=C(C)C)cc1Nc1nc(N2CCc3sccc3C2)c2sccc2n1 | NCI-H1975 | MTT |  | pIC50 | 5.00
COc1cc(-c2ccc(-c3ccc(C(=N)N)nc3)s2)cc(OC)c1OC | SF-539 | SRB |  | GI50 | 1610 nM
Cc1cc(=O)c2cc(-c3ccc(OC(F)(F)F)cc3)ccc2[nH]1 | HEK293 |  |  | pIC50 | < 5.00
Fc1ccc2c(CNCC3(N4CCC(F)C4)COC3)c[nH]c2c1 (stereo not drawn) | T98G |  | 30 µM, 48 h | viability | 96.4%
C/C=C/C(=O)Nc1cc(Nc2nc(Nc3cnn(C)c3)c3sccc3n2)c(OC)cc1N(C)CCN(C)C | NCI-H1975 | MTT |  | pIC50 | 5.51
Cc1cc(=O)c(-c2ccc(OCc3ccc(OC(F)(F)F)cc3)cc2)c(C)[nH]1 | HEK293 |  |  | pIC50 | < 5.00
CC#CC(=O)N1CC[C@@H](n2cc(-c3ccc(Oc4c(F)cccc4F)cc3)c3c(N)n[nH]c(=O)c32)C1 | KARPAS-422 | ATP luminescence | 72 h | GI50 | 12100 nM
